Screening results from PubChem.
This is a sample that favours compounds with a hit; in the whole collection about 6.1% have one here.
Yeast life ext = yeast lifespan extension | S. cerevisiae growth with nicotinamide, OD615; deaD strain in restrictive glucose medium | inhibition of the nicotinamide effect, % at 10 µM | 130,000 tested, 0.68% active | AID 775;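 active means inhibition above a set limit, placed 3 SD over the median of all compounds, cut at about 26% in these data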;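 further: 0% = nicotinamide-treated wells and 100% = cells grown without nicotinamide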
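Assay system: DeaD-strain S. cerevisiae. Medium: CSMM-D glucose medium, restrictive. Reagent: nicotinamide, 1.5 mM, co-present with compound. Compound: 10 µM single point, 0.25% DMSO. Schedule: culture preincubation 4 h, compound exposure 48 h, both 30 °C. Detection: absorbance at 615 nm.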
Yeast growth inh = yeast BB579 growth reduction in restrictive medium | S. cerevisiae BB579 growth, OD615, 48 h | inhibition, % at 10 µM | 140,000 tested, 0.51% active | AID 804;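 active means inhibition above a set limit, 3 SD over the mean compound inhibition, cut at about 44% in these data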
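Test system: Saccharomyces cerevisiae DeaD strain BB579, replicative lifespan model yeast | Buffer or medium: Restrictive CSMM-D medium | Doses: One dose, 10 µM compound with 0.25% DMSO | Incubation: 48 h exposure, 30 °C | Detection: Culture absorbance at 615 nm | Control set: Amphotericin B at 10 µg/mL as positive control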
Measles CPE = protection of cells from measles virus; Measles virus-infected cells, CPE protection, absorbance; protection (pct of control), % at 4 µM; 140,000 tested, 1.5% active; in the data active means protection mostly above about 24%, no sharp cut-off; inactive means mostly below about 26%
WT yeast gro inh = growth inhibition of WT yeast, mitochondrial fusion screen | mitochondrial fusion phenotypic screen, WT strain | inhibition, % at 10 µM | 190,000 tested, 2.1% active; in the data active means inhibition above about 58%; tested in S. cerevisiae
DAT uptake mod = human DAT dopamine uptake with cocaine, either direction | Q01959 | LLC-PK1 hDAT cells, [14C]-dopamine uptake with cocaine IC80; actives deviate in either direction | AID 449768 | B-score at 10 µM | 110,000 tested, 1.3% active;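 active means Z score or B-score, a plate-position-corrected score, falls beyond the plate's 99.7% confidence bounds, in either direction; inactive means both scores lie inside the 99.7% bounds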;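 further: scored against the spread of the other compound wells on the same plate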
Target sequence (Q01959 whole entry, looked up): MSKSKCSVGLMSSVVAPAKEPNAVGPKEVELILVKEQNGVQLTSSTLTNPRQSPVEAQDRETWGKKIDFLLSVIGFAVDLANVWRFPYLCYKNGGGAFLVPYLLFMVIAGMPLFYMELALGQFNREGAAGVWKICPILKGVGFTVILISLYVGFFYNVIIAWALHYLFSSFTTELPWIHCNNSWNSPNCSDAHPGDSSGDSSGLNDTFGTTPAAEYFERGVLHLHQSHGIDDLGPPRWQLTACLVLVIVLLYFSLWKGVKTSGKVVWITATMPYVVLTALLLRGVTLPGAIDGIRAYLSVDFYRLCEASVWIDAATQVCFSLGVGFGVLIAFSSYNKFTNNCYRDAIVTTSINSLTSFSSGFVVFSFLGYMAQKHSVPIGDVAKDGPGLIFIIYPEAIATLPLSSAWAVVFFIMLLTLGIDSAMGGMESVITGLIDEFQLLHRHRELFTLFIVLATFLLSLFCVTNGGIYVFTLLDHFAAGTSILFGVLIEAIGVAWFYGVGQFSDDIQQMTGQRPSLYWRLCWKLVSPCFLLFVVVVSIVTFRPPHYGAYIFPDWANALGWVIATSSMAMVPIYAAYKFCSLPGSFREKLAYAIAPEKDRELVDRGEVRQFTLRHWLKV
RAM inhibit = inhibitors of the yeast RAM network | S. cerevisiae dse1pr::URA3 reporter, 5-FOA growth OD615, 2 d; analog-sensitive cbk1-as2 kinase mutant strain | 190,000 tested, 1.8% active | AID 868 | inhibition, % at 50 µM;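 active means inhibition above a set limit, 3 SD over mean compound inhibition, cut at about 8.4% in these data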;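 further: 0% = DMSO-only wells with no growth and 100% = 10 µM 1-NA-PP1 full growth; inhibition rescues growth on 5-FOA so higher OD means more RAM inhibition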
Numbers without * were called inactive; . = no result shown.

SMILES	Yeast life ext	Yeast growth inh	Measles CPE	WT yeast gro inh	DAT uptake mod	RAM inhibit
CCOC(=O)CSc1nnc2n(Cc3ccccc3)c(=O)c3c4c(sc3n12)CCC4	-2	-37	17	-6	-1.5*	3
CCS(=O)(=O)n1nc(-c2ccc(Cl)cc2)nc1SCc1ccccc1	.	75*	1	38	-0.032	-2
C=CCn1c(=O)c2c3c(sc2n2c(Nc4ccc(OC)cc4)nnc12)CCCC3	-3	-46	13	53	-0.39	4
CCC(C)c1ccc(NC(=O)C/C(C)=N/NC(=O)c2cnccn2)cc1 (stereo not given)	-6	-5	5	-3	.	0
O=C(c1ccc([N+](=O)[O-])cc1)N1CCSC1c1cccc(Cl)c1 (stereo not given)	.	.	.	-12	.	3
CCOC(=O)c1c(CN2CCOCC2)n(-c2ccccc2)c2cc(Br)c(OC)cc12	-12	-38	0	73*	0.26	1
c1ccc(-c2csc3ncnc(N4CCOCC4)c23)cc1	.	.	.	5	.	1
O=C(Nc1nc(-c2ccccc2)cs1)c1cccs1	-4	-14	1	35	0.049	0
CCCNC(=S)Nc1ccc(Br)cc1	-30	-27	8	8	-0.53	0
Cc1cc(C)nc(SCc2cc(=O)c(OC(=O)c3ccco3)co2)n1	46*	-24	17	8	.	3
CCCOc1ccc(-c2nc(C#N)c(N3CCN(CC)CC3)o2)cc1	-6	2	1	-8	1.2	1
Cc1ccc(OCC(=O)Nc2ccccc2[N+](=O)[O-])c(Br)c1	.	.	.	9	.	4
COCCN=c1scc(-c2cccs2)n1/N=C/c1ccc(O)c(O)c1O	-1	-35	4	3	.	9.6*
COc1cc(C=C2C(=O)OC(c3ccccc3)OC2=O)cc(Br)c1O (stereo not given)	.	.	.	16	.	2
COc1cccc(-c2nc(OC(C)C)c3ccccc3n2)c1	-29	-5	2	61*	1.2	0
O=C(Nc1ccccc1)ON=C1CCCC1	-10	-6	22	6	.	0
Cc1cc(C)c(C)c(N=Nc2nc3ccccc3n2C)c1C	-4	4	12	84*	.	0
COc1cccc(NC(=O)c2cc(C(=O)Nc3cccc(OC)c3)n(C)n2)c1	6	-60	24	18	0.85	11*
COc1ccc(CNC(=O)c2c(O)c3cccc4c3n(c2=O)CCC4)cc1	34*	-3	4	-3	-0.66	3
CCN1CCN(CCNC(=O)c2ccc3c(c2)N(Cc2ccc(F)cc2)C(=O)/C(=C/c2ccccc2)S3)CC1	.	.	.	86*	.	-2
CCN(c1ccccc1)S(=O)(=O)c1ccc(Cl)nc1	.	.	.	14	.	0
O=S(=O)(/C=C/c1ccccc1)NC1CCCCCC1	.	.	.	17	.	-1
COc1ccc(-n2c(C)cc(C(=O)COc3ccc(C)nc3[N+](=O)[O-])c2C)cc1	-3	-51	11	17	.	4
Cc1c(C(=O)N2CCN(c3ccccn3)CC2)oc2ccccc12	-10	-50	7	1	1.4	1
Cc1cc(NCc2ccccc2)nc(-c2ccccc2O)n1	-20	-39	4	62*	0.5	-1
SMILES	Yeast life ext	Yeast growth inh	Measles CPE	WT yeast gro inh	DAT uptake mod	RAM inhibit
CCOC(=O)c1nnc(-c2ccc(C)cc2)nc1N1CCSCC1	.	.	.	14	.	0
NC(=O)CN1CCN(S(=O)(=O)c2ccc(Br)cc2)CC1	.	.	.	10	.	1
COC(=O)c1ccc(CSc2nc3ccccc3c(=O)n2-c2ccc(OC)c(OC)c2)o1	-14	-58	4	11	3.5*	3
CCCCOc1ccc(NC(=S)Nc2cc(C)nc(SCCCC)n2)cc1	20	-29	26	0	.	9.6*
CCOC(=O)c1c(NC(=O)COC(=O)c2cc(OC)c(OC)cc2[N+](=O)[O-])sc(C)c1C	4	-34	19	20	.	8.6*
CCOc1cc(S(=O)(=O)NCCc2cccc(C)c2)c(OCC)cc1-n1cnnn1	-15	3	16	-10	0.091	8.8*
CCOC(=O)CCN(Cc1sccc1C)S(=O)(=O)c1ccc(F)cc1	1	1	12	11	3.8*	1
CSc1nc(Cl)c(Cc2ccc(OC(C)C)cc2)c(N(C)C)n1	8	-11	12	63*	.	8.9*
O=C(Nc1ccc(OC(F)(F)F)cc1)Nc1cccc([N+](=O)[O-])c1	-6	-22	6	80*	.	4
O=C(NCc1nc2ccccc2[nH]1)C1=C[C@H](C2CCCCC2)C[C@H](OCCCCO)O1	.	.	.	.	1.9*	.
Cc1csc(SCC(=O)NC(=O)NC2CCCC2)n1	.	.	.	-2	.	2
O=C(N/N=C/c1ccc(OCCCF)cc1)c1ccc(C(F)(F)F)cc1	.	.	.	-6	.	5
O=c1c(Cl)c(NCCCO)cnn1-c1nc2ccccc2[nH]1	81*	-28	3	-24	2.7	0
CCCS(=O)(=O)N1CCc2cc(OC)c(OC)cc2C1	0	-21	5	6	-8.2*	0
CC(=O)Nc1ccc(-c2nnc(SCc3c(C)cc(C)cc3C)n2C)cc1	-3	-3	10	17	0.69	8.5*
CCOc1ccc(C(=O)NCc2ccco2)cc1	-15	-37	3	-10	0.78	0
COc1ccc(Cn2c(-c3ccco3)nc3oc4cc(OC)ccc4c(=O)c3c2=O)cc1	19	-28	9	1	0.46	1
CC1CC(C)CN(CCOc2ccc(Cl)cc2Cl)C1 (stereo not given)	-12	8	20	58	-8.3*	-1
O=C(c1cccc(COc2cccc3ccccc23)c1)N1CCCC1	.	-22	4	45	3.7*	2
CC(=O)Nc1ccc(S(=O)(=O)Nc2cccc(-c3nc4ccccc4o3)c2)cc1	-6	-5	12	4	0.015	1
c1ccc2c(c1)ncn2-c1ncnc2sc3c(c12)CCCC3	-12	-81	3	12	0.29	0
COc1cc(OC)c2c(OC)cccc2n1	-6	-2	92*	-8	.	2
COc1ccc(CN(Cc2ccc(C(=O)O)cc2)C(=S)Nc2ccccc2F)cc1OC	.	.	.	-9	.	2
Cc1cc(NS(=O)(=O)c2ccc(NC(=O)c3ccco3)cc2)no1	-7	-12	12	-5	2.7*	0
CCOC(=O)CSC(=S)NC(=O)c1ccc(OC)cc1	40*	-49	2	-9	.	0
Cc1ccsc1C(C(=O)NC(C)(C)C)N(C(=O)c1csnn1)c1ccccc1 (stereo not given)	.	.	.	-3	.	10*
CC(C)(C)N/N=C/c1c(O)n(-c2ccc(Cl)cn2)c(=O)c2ccccc12	18	-34	14	-4	.	8.5*
